Measured values of several laboratories.
Each line is one published result; the experiments were not run side by side.
Target: Dual specificity protein kinase CLK2 (CLK2, Homo sapiens, UniProt P49760)
Method: competition with immobilised ligand

SMILES | test | conditions | remaining binding
C[C@@H](c1ccc(-n2cnc3c(N)ncnc32)cc1)N1CCc2nn(C)c(Cc3ccccc3)c2C1=O | binding | 0.1 µM | 79%
CC(=O)C1=C(C)N(c2cccc(C(F)(F)F)c2)C(=O)N[C@@H]1c1ccc(C#N)nc1 | cell-free assay | 1 µM | 100%
Cc1cnc(Nc2ccc(C(=O)N3CCC(N4CCCC4)CC3)cc2)nc1-c1cc2ccccc2s1 | binding | 1 µM | 8.8%
COc1ccc2c(c1)O[C@H](c1ccc(OC)c(OC)c1)C[C@@H]2NC(=O)C1(c2ccc3c(c2)OC(F)(F)O3)CC1 | cell-free assay | 1 µM | 95%
C=CC(=O)N1CCC(C(=O)NCC(=O)N2CCN(c3nc(-c4cnc(N)nc4C(F)F)nc(N4CCOCC4)n3)CC2)CC1 | binding | 1 µM | 91%
COc1cnc(Nc2cccc(S(N)(=O)=O)c2)nc1N1CCN(c2ccccc2)C(=O)C1 | binding | 1 µM | 76%
CN(CCCC(F)(F)F)c1nccc(-c2cnn3ncccc23)n1 | binding | 1 µM | 47%
Cc1nc(Cc2cccc(C(F)(F)F)c2)sc1-c1ccc(C(N)=O)nc1 | cell-free assay | 1 µM | 100%
COc1cnc(Nc2cccc(S(N)(=O)=O)c2)nc1N1CCN(c2ccccc2)CC1 | binding | 1 µM | 99%
O=C(c1ccc(Nc2ncc(Cl)c(-c3ccc(Cl)s3)n2)cc1)N1CCC(N2CCCC2)CC1 | binding | 1 µM | 5.2%
C[C@@]1(Cc2ccc(C#N)cc2)C(=O)N(c2cc(Cl)cc(Cl)c2)c2ncc(C(=O)NC3(c4nc(C5CCC5)no4)CC3)n21 | cell-free assay | 1 µM | 100%
O=C(c1ccc(Nc2nccc(-c3cc4ccccc4s3)n2)cc1)N1CCC(N2CCCC2)CC1 | binding | 1 µM | 39%
O=C(NCC1CCOCC1)c1n[nH]cc1NC(=O)c1c(F)cccc1F | binding | 1 µM | 34%
